# From PubChem BioAssay
# HSF1 activator – increases HSF-1 driven luciferase reporter signal; NIH3T3-HGL HSF-1 luciferase reporter, MG132, 8 h; 100% = twice DMSO control signal; activation, % at 9 µM; 1.7% of 300,000 active;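 active means mean replicate activation of at least 50% with a set share of replicates each reaching 50%; inconclusive means only one of those two conditions met; inactive means mean below 50% and too few replicates reaching it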;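 further: 0% = median of the neutral control wells and 100% = twice that signal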
# HSF1 inh – HSF1 inhibition; NIH3T3-HGL HSE-luciferase, MG132-induced, luminescence 8 h; active compounds read low; activity change, negative = inhibition, % at 7.5 µM (by protocol); 0.77% of 300,000 active;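 active means more than half of replicate wells show activity change below -50%, luminescence cut by over half; inconclusive means some wells, but at most half, below -50%; inactive means no replicate well below -50%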;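 further: luciferase reports HSF-1 transcriptional activity via heat shock element; 0% = median of DMSO wells and -100% = zero luminescence signal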
# Hsp70 activator – transcriptional activators of Hsp70; HeLa Hsp70 promoter luciferase reporter, luminescence; scaled: vehicle 0, proteasome-inhibitor control 100%; activation, % at 10 µM; 0.04% of 200,000 active; AID 1203;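 active means activation above the mean across all tested compounds plus 3 SD, cutoff set per campaign, cut at about 5.5% in these data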;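 further: 100% = MG132 at 30 µM as the positive control and 0% = DMSO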
# MDM2 E3 inh – blocks human Mdm2 ubiquitin ligase activity; 0.11% of 210,000 active; Q00987; AID 1230; cell-based MDM2 ubiquitination luciferase reporter, 2 h; 0 = plate control, 100 = twice control, blank-subtracted; signal enhancement, % at 5 µM;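 active means signal enhancement of 30% or more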;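 further: luminescence tracks abundance of the self-degrading MDM2-luciferase fusion protein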
# Target sequence (Q00987 whole entry, looked up, the tested form may be a part): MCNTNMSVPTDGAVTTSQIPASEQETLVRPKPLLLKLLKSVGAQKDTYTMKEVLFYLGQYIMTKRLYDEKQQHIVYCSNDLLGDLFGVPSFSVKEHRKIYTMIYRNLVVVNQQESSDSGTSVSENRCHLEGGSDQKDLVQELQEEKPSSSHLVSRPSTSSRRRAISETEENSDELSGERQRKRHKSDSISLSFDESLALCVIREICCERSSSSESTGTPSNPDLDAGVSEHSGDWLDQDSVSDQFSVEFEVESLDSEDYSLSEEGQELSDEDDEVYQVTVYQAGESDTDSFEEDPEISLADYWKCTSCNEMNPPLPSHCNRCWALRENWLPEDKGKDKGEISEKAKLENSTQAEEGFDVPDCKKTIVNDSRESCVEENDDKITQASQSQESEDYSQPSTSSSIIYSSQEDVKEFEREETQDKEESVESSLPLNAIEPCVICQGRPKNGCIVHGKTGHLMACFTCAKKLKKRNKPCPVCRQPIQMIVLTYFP
#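 test system = mammalian cells stably expressing self-ubiquitinating, self-degrading MDM2 E3–luciferase fusion | quantity = 2000 cells/well | incubation = cell settling 4 h, compound treatment 2 h, both 37 °C | signal = luminescence with SteadyLite reagent, 15 min at room temperature | evaluation = % enhancement relative to plate controls after blank subtraction | benchmarks = plate controls and plate blanks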
# Rad51 HR inh – blocks human Rad51 in homologous recombination; 0.085% of 200,000 active; inhibition, % at 10 µM; hRad51 DNA strand exchange, fluorescence dequenching; Q06609; AID 1385;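 active means inhibition above 40% at the single screening dose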;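 further: 0% = DMSO control wells and 100% = blanks with heterologous ssDNA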
#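 material = hRad51 filaments on single-stranded DNA | timing = filaments 15 min 37 °C, then compound 30 min | signal = FRET fluorescence dequenching, excitation 485 nm, emission 520 nm | benchmarks = control wells and blank wells on each plate | evaluation = percent inhibition relative to plate controls and blanks | compound = 10 µM final, single point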
# HSV replic up – HSV replication enhancement; maximum fold increase; 0.005% of 220,000 active; HSV replication augmentation in cells, fold increase; in the data active means maximum fold increase above about 1.5; inconclusive means no clear call, values can overlap the other calls; tested in PC3 cells
# * = called active by the depositor; i = inactive; ? = inconclusive; . = no result shown. Hits are enriched below; roughly 2.6% of the tested compounds scored in any of these assays.
SMILES,HSF1 activator,HSF1 inh,Hsp70 activator,MDM2 E3 inh,Rad51 HR inh,HSV replic up
CCN(CC(=O)Nc1ccc2c(c1)OCCO2)C(=O)COc1ccc(C)cc1,5,-7,.,.,.,.
CCOc1ccc(NC(=O)c2ccc(NS(=O)(=O)c3cccs3)cc2)cc1,9,-3,.,.,.,.
C/C(=N\n1c(C)nc2ccccc2c1=O)c1ccc(N)cc1,27,10,.,.,.,.
COC(=O)c1cccc(NC(=O)CN2CCc3ccccc3C2)c1,11,-1,.,.,.,.
CCCCC(CC)CNC(=O)CC1Nc2c3ccccc3nc(=S)n2C1=O (stereo not drawn),-3,5,1,-17,.,i
Cc1nc(SCC(=O)N2CCCCCC2)[nH]c(=O)c1C,3,-3,.,.,.,.
N=c1c(C(=O)NC2CCCC2)cc2c(=O)n3ccccc3nc2n1Cc1ccccc1,-93,-91*,.,.,.,.
Cc1cc(-c2nc3ncccc3o2)ccc1NC(=S)NC(=O)C(C)C,52*,38,0,-89,-1,i
CCCSc1nnc2n(-c3ccccc3OC)c(=O)c3c4c(sc3n12)CCC4,59*,21,0,5,5,i
C(=N\NC1=Nc2cccc3cccc1c23)/c1ccccn1,-73,-71*,0,-18,-19,i
Cc1cc(NC(=O)CSc2nc(CCC3CCCC3)nc3ccccc23)no1,59*,21,0,-8,0,i
Cc1ccc(C=Nc2ccccc2C(N)=O)cc1,66*,55,0,-6,2,i
COC(=O)CNc1c(-c2ccccc2)nc2ccc(Br)cn12,51*,17,0,-14,-3,i
CC(NS(=O)(=O)c1cc2c3c(c1)CCC(=O)N3CCC2)c1ccccc1 (stereo not drawn),-9,0,.,.,.,.
CCC[C@H](CN[C@@H](CNC)[C@H](C)O)NCCc1ccc(OC)cc1,3,7,.,.,.,.
O=C(O)c1ccccc1C(=O)N1N=C(c2ccccc2)CC1c1ccccc1O (stereo not drawn),4,-4,.,.,.,.
CCn1ncc(Br)c1C(=O)Nc1cccc(F)c1,8,4,0,-3,-3,i
COc1ccc2c(c1)CC/C(=C/c1ccccn1)C2=O,66*,38,.,.,.,.
COc1ccc(N2CCN(C3CCCN(Cc4cccc(C(C)=O)c4)C3)CC2)cc1 (stereo not drawn),-19,-1,.,.,.,.
COc1ccc(NC(=O)CN(C)C(=O)c2cn(-c3ccccc3)nc2-c2cccnc2)cc1,-13,-7,.,.,.,.
O=C(Nc1ccc2oc(=O)ccc2c1)c1ccc2ccccc2c1,60*,17,.,.,.,.
COc1ccc(OCc2cc(C(=O)NC3CCOC(C)(C)C3)no2)c2ccccc12 (stereo not drawn),93*,49,.,.,.,.
CC1(C)C=C2C(=NN(c3ccccc3)C(N)=C2C#N)CO1,-78,-71*,.,.,.,.
O=C(CS(=O)(=O)c1ccccc1)c1cc2ccccc2oc1=O,57*,37,.,.,.,.
NNC(=O)c1ccc(Cn2cc(Br)cn2)o1,8,0,.,-17,3,i
SMILES,HSF1 activator,HSF1 inh,Hsp70 activator,MDM2 E3 inh,Rad51 HR inh,HSV replic up
Cc1ccc(N(C)C(=O)CN(C)S(=O)(=O)c2ccc3c(c2)n(C)c(=O)c(=O)n3C)cc1,-93,-91*,.,.,.,.
Cc1nc2c(ccc3nc(NC(=O)Cc4cccc5ccccc45)sc32)s1,-68,-56*,0,.,.,.
Cc1ccc(S(=O)(=O)/N=C(/NNC(=O)c2cccc(Cl)c2)c2ccccc2)cc1,43,16,.,.,.,.
CCOc1ccc(S(=O)(=O)NCCC(=O)NCCOc2ccccc2OC)cc1,-6,3,.,.,.,.
COc1ccc(CC2(CO)COc3ccccc3C2=O)cc1 (stereo not drawn),15,-12,.,.,.,.
O=C1/C(=C/c2ccco2)SC(=S)N1CCC(=O)N1CCCCC1CCO (stereo not drawn),55*,33,.,.,.,.
NNC(=O)c1ccc(S(=O)(=O)N2CCc3ccccc32)cc1,33,7,.,.,.,.
CC(OC(=O)Cc1c[nH]c2ccccc12)C(=O)Nc1ccccc1F (stereo not drawn),12,-1,.,.,.,.
CCC(C)NC(=O)Cc1c(C)c2cc3c(cc2oc1=O)OC(C)(C)CC3 (stereo not drawn),35,23,.,.,.,.
CCCN1CCc2c(sc3nc(SCC)n(-c4ccc(OC)cc4)c(=O)c23)C1,13,-6,.,.,.,.
CCCC[C@H]1COCCS(=O)(=O)N1Cc1ccccc1F,15,4,.,.,.,.
S=C(NC1CCCCC1)NC1CC2C=CC1C2 (stereo not drawn),85*,65,.,2,.,i
CC(=O)N1CCC(C(=O)Nc2ccc(S(=O)(=O)NCCc3ccccc3)cc2)CC1,14,7,.,.,.,.
Nc1ccc(C(=O)Nc2nc3ccccc3s2)cc1,57*,33,0,-56,1,i
CCC(C)NC(=O)Cc1c(OC)ccc2cc(Br)ccc12 (stereo not drawn),62*,26,0,-7,-4,i
COc1ccc(-c2cc3nc(C)n(N)c(=O)c3s2)cc1,-72,-70*,.,-88,18,i
Cc1ccc(NC(=S)NCC23C=CC(O2)C2C(=O)N(c4ccc(C)cc4)C(=O)C23)cc1 (stereo not drawn),-5,-6,0,-2,1,i
CC(C)(C)c1ccc(OCC(=O)N/N=C/c2ccc(N3CCOCC3)cc2)cc1,-1,1,0,3,17,i
CCOc1cc(/C=N/O)ccc1OCc1ccc(C)cc1,33,38,0,-15,3,i
COC(=O)c1ccc(CSc2ncnc3c2oc2ccccc23)o1,113*,96,0,.,-2,i
COc1ccc(NC(=O)c2ccc(-n3cccn3)c([N+](=O)[O-])c2)cc1,-8,-4,0,-11,14,i
Clc1ccc2nc(COc3ccccc3)[nH]c2c1,34,20,.,.,.,.
O=C(c1ccco1)N1CCCN(Cc2cn[nH]c2-c2ccc(-c3ccccc3)cc2)CC1,76*,34,1,-9,3,i
O=C(CCN1C(=O)/C(=C/c2ccc(F)cc2)SC1=S)NCCCn1ccnc1,-69,-59*,.,.,.,.
Cc1cccc(N=c2oc3cc(O)ccc3cc2C(N)=O)c1,58*,23,0,-15,-10,i
SMILES,HSF1 activator,HSF1 inh,Hsp70 activator,MDM2 E3 inh,Rad51 HR inh,HSV replic up
Cc1nc([N+](=O)[O-])c(Sc2nc3ccccc3n2C)n1Cc1ccccc1,79*,53,0,-3,-3,i
O=C(CN1CCN(c2ccc(F)cc2)CC1)NC(=O)NCc1ccco1,-3,3,0,-23,6,i
CC(=O)Nc1ccc(N=Nc2ccc(O)cc2)cc1,57*,31,0,-7,-7,i
C/C(=N/N=C/c1ccccc1O)c1ccccc1O,-5,9,.,.,.,.
CC(=O)c1ccc(NC(=O)CO/N=C(\C)c2cccs2)cc1,-14,0,0,5,8,i
CCNc1ccccc(C(=O)/C=C/c2ccc3c(c2)OCO3)c1=O,72*,35,0,-7,-7,i
